The M2OR odorant receptor database
Substitutions are numbered along the chain they refer to.

Columns and labels:
Conditions in all cases: stereoisomer not certain
OR4S2 (Homo sapiens) = biological target: T1, OR4S2 (Homo sapiens) (UniProt Q8NH73)
T1 sequence (whole entry): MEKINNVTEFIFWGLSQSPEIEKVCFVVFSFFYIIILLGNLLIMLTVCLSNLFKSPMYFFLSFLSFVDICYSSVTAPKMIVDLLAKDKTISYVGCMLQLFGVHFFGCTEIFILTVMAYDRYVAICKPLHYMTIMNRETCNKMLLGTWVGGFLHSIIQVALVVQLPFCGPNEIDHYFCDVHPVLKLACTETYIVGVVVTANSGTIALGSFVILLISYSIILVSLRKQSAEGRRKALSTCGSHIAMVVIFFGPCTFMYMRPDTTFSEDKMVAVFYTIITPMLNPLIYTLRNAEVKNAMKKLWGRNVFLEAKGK
In short: (§1)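 Transient luciferase assays in mammalian cell lines were common, though methods varied by source. The values come from published papers and their supplementary material, with extra details from the original authors when needed. Responsive refers to a measured signal the original authors judged statistically different from baseline, and non-responsive (inactive) to the remainder.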

OR4X1 (Homo sapiens) = biological target: T2, OR4X1 (Homo sapiens) (UniProt Q8NH49)
T2 sequence (whole entry): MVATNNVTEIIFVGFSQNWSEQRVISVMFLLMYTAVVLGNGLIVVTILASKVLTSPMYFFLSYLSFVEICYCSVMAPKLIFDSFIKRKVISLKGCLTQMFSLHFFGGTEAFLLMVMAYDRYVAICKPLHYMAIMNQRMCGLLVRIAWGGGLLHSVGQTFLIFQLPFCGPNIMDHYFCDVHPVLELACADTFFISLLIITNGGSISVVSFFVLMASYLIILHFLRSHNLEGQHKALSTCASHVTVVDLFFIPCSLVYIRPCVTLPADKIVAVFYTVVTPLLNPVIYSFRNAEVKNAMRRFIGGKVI
In short: as §1

OR4X2 (Homo sapiens) = biological target: T3, OR4X2 (Homo sapiens) (UniProt Q8NGF9)
T3 sequence (whole entry): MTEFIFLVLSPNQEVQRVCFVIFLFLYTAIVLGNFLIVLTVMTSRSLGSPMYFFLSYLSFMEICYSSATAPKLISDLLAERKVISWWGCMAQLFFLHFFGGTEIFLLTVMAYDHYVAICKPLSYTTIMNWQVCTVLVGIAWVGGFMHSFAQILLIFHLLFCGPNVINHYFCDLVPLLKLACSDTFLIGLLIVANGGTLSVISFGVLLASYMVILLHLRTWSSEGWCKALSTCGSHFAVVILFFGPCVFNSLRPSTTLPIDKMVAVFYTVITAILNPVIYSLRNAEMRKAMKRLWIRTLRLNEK
In short: as §1

OR51A2 (Homo sapiens) = biological target: T4, OR51A2 (Homo sapiens) (UniProt Q8NGJ7)
T4 sequence (whole entry): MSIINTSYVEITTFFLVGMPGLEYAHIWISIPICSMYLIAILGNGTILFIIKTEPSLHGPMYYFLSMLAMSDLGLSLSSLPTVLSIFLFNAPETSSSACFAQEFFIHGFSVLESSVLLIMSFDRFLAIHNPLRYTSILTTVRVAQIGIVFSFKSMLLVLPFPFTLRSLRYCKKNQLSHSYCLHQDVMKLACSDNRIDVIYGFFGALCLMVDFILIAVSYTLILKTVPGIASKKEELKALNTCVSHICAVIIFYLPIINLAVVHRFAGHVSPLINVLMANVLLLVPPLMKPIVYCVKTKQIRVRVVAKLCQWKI
In short: as §1

OR51A4 (Homo sapiens) = biological target: T5, OR51A4 (Homo sapiens) (UniProt Q8NGJ6)
T5 sequence (whole entry): T4 sequence (whole entry) with G59E, T94I, S97N, S167N, P227L, E235Q, G267R, M288T, K289N, W311R
In short: as §1

OR51A7 (Homo sapiens) = biological target: T6, OR51A7 (Homo sapiens) (UniProt Q8NH64)
T6 sequence (whole entry): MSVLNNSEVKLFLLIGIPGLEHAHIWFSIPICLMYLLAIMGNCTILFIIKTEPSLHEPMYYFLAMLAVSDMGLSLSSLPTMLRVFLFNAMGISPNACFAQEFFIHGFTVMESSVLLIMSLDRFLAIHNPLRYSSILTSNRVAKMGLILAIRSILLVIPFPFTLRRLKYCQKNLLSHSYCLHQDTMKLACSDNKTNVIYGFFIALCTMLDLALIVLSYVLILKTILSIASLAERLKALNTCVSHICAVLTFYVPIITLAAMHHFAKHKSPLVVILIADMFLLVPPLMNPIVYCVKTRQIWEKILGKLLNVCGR
In short: as §1

OR51B2 (Homo sapiens) = biological target: T7, OR51B2 (Homo sapiens) (UniProt Q9Y5P1)
T7 sequence (whole entry): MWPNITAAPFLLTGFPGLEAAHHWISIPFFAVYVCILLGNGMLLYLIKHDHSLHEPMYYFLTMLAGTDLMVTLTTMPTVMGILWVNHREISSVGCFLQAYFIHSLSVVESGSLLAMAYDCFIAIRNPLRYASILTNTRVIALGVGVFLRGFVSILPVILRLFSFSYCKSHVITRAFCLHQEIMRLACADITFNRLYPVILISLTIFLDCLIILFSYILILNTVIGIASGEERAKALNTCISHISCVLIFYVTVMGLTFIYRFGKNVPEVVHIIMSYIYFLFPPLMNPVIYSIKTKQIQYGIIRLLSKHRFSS
In short: as §1

OR51B4 (Homo sapiens) = biological target: T8, OR51B4 (Homo sapiens) (UniProt Q9Y5P0)
T8 sequence (whole entry): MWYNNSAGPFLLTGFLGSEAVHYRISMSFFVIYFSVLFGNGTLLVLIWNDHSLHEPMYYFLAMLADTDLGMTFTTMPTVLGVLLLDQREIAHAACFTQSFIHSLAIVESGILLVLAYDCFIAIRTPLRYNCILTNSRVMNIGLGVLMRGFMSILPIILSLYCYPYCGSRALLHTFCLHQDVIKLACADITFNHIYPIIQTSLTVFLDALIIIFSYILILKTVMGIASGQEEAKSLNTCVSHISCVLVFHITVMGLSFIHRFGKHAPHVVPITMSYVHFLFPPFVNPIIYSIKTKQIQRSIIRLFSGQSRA
In short: as §1

OR51B5 (Homo sapiens) = biological target: T9, OR51B5 (Homo sapiens) (UniProt Q9H339)
T9 sequence (whole entry): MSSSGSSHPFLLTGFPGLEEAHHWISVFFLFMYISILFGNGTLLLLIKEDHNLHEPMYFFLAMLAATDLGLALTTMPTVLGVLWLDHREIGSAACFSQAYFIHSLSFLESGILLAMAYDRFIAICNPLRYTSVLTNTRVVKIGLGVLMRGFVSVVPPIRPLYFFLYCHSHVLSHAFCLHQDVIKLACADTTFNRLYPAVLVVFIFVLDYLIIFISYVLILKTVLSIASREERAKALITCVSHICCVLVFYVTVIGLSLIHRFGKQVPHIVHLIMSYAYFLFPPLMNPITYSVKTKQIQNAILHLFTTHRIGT
In short: as §1

OR51B6 (Homo sapiens) = biological target: T10, OR51B6 (Homo sapiens) (UniProt Q9H340)
T10 sequence (whole entry): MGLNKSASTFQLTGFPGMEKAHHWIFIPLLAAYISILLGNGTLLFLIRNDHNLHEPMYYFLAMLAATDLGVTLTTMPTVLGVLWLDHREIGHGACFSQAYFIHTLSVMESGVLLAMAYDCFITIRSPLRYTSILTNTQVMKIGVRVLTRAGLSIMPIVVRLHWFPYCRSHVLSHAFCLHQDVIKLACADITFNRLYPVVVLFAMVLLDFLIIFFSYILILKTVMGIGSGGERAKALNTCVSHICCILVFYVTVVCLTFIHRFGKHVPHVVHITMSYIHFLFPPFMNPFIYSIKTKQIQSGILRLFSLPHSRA
In short: as §1

OR51D1 (Homo sapiens) = biological target: T11, OR51D1 (Homo sapiens) (UniProt Q8NGF3)
T11 sequence (whole entry): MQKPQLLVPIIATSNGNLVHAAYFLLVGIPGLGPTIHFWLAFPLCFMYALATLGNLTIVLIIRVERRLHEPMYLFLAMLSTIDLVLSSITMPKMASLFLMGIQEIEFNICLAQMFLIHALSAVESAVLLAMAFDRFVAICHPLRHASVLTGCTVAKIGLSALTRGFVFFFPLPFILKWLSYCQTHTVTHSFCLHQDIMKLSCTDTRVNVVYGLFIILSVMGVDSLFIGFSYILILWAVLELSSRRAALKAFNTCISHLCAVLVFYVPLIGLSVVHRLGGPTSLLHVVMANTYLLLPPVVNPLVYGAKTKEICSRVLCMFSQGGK
In short: as §1

OR51E1 (Homo sapiens) = biological target: T12, OR51E1 (Homo sapiens) (UniProt Q8TCB6)
T12 sequence (whole entry): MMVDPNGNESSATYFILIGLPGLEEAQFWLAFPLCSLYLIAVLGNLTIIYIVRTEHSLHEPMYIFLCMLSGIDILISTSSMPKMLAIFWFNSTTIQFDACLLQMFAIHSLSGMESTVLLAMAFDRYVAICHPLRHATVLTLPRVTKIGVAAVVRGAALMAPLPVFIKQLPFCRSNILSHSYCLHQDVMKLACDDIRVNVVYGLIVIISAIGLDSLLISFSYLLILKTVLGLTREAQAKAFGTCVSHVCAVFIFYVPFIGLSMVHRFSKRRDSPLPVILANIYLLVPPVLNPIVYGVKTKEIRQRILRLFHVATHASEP
In short: as §1

OR51E2 (Homo sapiens) = biological target: T13, OR51E2 (Homo sapiens) (UniProt Q9H255)
T13 sequence (whole entry): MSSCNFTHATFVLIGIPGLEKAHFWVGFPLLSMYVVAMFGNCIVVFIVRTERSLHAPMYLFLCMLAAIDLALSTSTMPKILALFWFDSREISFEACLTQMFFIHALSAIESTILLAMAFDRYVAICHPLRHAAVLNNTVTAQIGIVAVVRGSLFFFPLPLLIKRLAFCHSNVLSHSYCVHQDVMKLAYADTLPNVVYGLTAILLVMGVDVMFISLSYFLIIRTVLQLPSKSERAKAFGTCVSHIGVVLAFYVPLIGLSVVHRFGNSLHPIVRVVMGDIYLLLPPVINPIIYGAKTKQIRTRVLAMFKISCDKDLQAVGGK
In short: as §1

OR51F2 (Homo sapiens) = biological target: T14, OR51F2 (Homo sapiens) (UniProt Q8NH61)
T14 sequence (whole entry): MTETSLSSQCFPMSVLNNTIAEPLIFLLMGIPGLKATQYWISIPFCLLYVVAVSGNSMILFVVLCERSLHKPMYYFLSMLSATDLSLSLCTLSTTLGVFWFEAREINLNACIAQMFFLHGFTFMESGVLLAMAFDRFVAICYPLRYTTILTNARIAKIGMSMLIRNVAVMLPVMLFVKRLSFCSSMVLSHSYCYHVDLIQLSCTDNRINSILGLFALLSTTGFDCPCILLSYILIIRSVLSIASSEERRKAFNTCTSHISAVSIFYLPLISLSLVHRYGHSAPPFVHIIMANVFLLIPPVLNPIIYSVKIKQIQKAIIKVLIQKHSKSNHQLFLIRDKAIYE
In short: as §1

OR51G1 (Homo sapiens) = biological target: T15, OR51G1 (Homo sapiens) (UniProt Q8NGK1)
T15 sequence (whole entry): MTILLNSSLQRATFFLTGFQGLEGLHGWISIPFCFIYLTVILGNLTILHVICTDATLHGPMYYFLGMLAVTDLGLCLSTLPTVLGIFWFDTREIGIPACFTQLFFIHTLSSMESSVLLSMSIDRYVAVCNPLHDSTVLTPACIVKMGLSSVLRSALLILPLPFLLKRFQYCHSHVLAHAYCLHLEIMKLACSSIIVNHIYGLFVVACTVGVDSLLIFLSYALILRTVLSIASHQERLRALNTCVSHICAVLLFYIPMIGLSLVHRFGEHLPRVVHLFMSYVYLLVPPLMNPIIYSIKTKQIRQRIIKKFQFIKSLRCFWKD
In short: as §1

OR51G2 (Homo sapiens) = biological target: T16, OR51G2 (Homo sapiens) (UniProt Q8NGK0)
T16 sequence (whole entry): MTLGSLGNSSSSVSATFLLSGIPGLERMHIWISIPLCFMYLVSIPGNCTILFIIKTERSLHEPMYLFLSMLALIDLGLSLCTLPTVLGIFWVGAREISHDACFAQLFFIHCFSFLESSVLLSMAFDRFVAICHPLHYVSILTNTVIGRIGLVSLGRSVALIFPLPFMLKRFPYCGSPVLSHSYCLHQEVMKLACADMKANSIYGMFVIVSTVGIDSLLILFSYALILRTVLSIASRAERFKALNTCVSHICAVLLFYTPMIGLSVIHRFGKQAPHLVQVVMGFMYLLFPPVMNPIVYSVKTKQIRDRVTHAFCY
In short: as §1

OR51I1 (Homo sapiens) = biological target: T17, OR51I1 (Homo sapiens) (UniProt Q9H343)
T17 sequence (whole entry): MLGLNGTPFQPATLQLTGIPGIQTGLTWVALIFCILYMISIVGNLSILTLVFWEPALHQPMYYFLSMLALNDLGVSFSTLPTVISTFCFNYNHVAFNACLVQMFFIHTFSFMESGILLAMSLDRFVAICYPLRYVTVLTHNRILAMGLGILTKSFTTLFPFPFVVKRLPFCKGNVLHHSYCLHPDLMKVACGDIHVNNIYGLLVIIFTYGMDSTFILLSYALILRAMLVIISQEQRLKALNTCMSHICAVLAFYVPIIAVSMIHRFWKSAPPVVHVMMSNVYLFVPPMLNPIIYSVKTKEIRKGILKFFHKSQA
In short: as §1

Measured: odorant receptor agonist call;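 further: active if original authors judged signal statistically different from baseline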

CC1=C(O)C(=O)OC1C (configuration not stated)
inactive: all assays above
